Test results reported in ChEMBL document CHEMBL1158477, “Synthesis, in vivo evaluation, and molecular modeling studies of new pyrazolo[5,1-c][1,2,4]benzotriazine 5-oxide derivatives. Identification of a bifunctional hydrogen bond area related to the inverse agonism” (J Med Chem, 2009).
The source made the active and inactive calls. The rule behind the calls is not given here.

What was measured:
[1] = system: Mus musculus; test: Anxiolytic activity in CD1 albino mouse at 10 mg/kg, po after 30 mins by light/dark box test; type: functional, organism-based; design: dose 10 mg/kg
Summary of the method: (§1)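 Male CD-1 mice (22-24 g) given test substance po in 1% CMC (10 mL/kg), tested 30 min later in a light/dark box. Transfers between compartments and time spent in the illuminated side were measured. Values are mean ± SEM of 15-20 mice; compared with controls.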

[2] = system: Mus musculus; test: Anxiolytic activity in CD1 albino mouse at 30 mg/kg, po after 30 mins by light/dark box test in presence of flumazenil; type: functional, organism-based; design: dose 30 mg/kg
Summary of the method: (§2)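 Light/dark box in male CD-1 mice. Test substance given po in 1% CMC 30 min before the test, with flumazenil 100 mg/kg ip (saline) co-treatment. Transfers between compartments and time in the lit side recorded. Mean ± SEM of 15-20 mice.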

[3] = species: Bos taurus; test: Displacement of [3H]flumazenil from GABAA/Benzodiazepine receptor in bovine brain at 10 uM
Summary of the method: (§3)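 Bovine brain membranes; displacement of specific [3H]flumazenil (Ro15-1788) binding. Percent inhibition measured at 10 μM; Ki determined only when inhibition at that concentration exceeded 80%. Ki given as mean ± SEM of five determinations.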

[4] = system: Mus musculus; test: Effect on learning and memory process in CD1 albino mouse assessed as decrease in retention latency at 10 mg/kg, po after 24 hrs by passive avoidance test; type: functional, organism-based; design: dose 10 mg/kg
Summary of the method: (§4)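 Step-through passive avoidance in a two-compartment box (lit and dark compartments joined by a guillotine door). Male CD-1 mice dosed po (1% CMC) 30 min before training; retention tested 24 h later. Training and retention latencies recorded; mean ± SEM of 15-20 mice versus controls.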

[5] = system: Mus musculus; test: Effect on ethanol-induced sleeping time in CD1 albino mouse assessed as increase in duration of loss of righting reflex at 10 mg/kg, po preincubated 30 mins before ethanol challenge; type: functional, organism-based; design: dose 10 mg/kg
[6] = system: Mus musculus; test: Effect on learning and memory process in CD1 albino mouse assessed as decrease in retention latency at 30 mg/kg, po after 24 hrs by passive avoidance test; type: functional, organism-based; design: dose 30 mg/kg; summary of the method: as §4
[7] = system: Mus musculus; test: Effect on ethanol-induced sleeping time in CD1 albino mouse assessed as increase in duration of loss of righting reflex at 30 mg/kg, po preincubated 30 mins before ethanol challenge; type: functional, organism-based; design: dose 30 mg/kg
[8] = system: Mus musculus; test: Anxiolytic activity in CD1 albino mouse at 30 mg/kg, po after 30 mins by light/dark box test; type: functional, organism-based; design: dose 30 mg/kg; summary of the method: as §1
[9] = system: Mus musculus; test: Anxiolytic activity in CD1 albino mouse at 3 mg/kg, po after 30 mins by light/dark box test; type: functional, organism-based; design: dose 3 mg/kg; summary of the method: as §1
[10] = system: Mus musculus; test: Effect on motor coordination in CD1 albino mouse assessed as number of falls form rotarod at 30 mg/kg, po […] measured for 30 seconds after 30 mins of drug infusion by rotarod test; type: functional
Summary of the method: (§5)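 Rota-rod in male CD-1 mice with a pretest. Test substance given po in 1% CMC; falls from the rotating rod counted over 30 s, assessed 30 min after treatment.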

[11] = system: Mus musculus; test: Anticonvulsant activity against pentylenetetrazole-induced convulsions in CD1 albino mouse assessed as convulsion latency at 3 mg/kg, po preincubated for 30 mins before pentylenetetrazole challenge measured for 30 mins (RVb=599 +/- 37.6 seconds); type: functional
[12] = system: Mus musculus; test: Effect on motor coordination in CD1 albino mouse assessed as number of falls form rotarod at 10 mg/kg, po […] measured for 30 seconds after 30 mins of dosing by rotarod test; type: functional; summary of the method: as §5
[13] = system: Mus musculus; test: Effect on explorative capacity in CD1 albino mouse assessed as curiosity-related number of head plugging activity on hole at 10 mg/kg, po after 30 mins by hole-board test; type: functional
Summary of the method: (§6)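 Hole-board test in male CD-1 mice: animals placed singly on the board and allowed to explore panel and holes. Test run 30 min after po dosing in 1% CMC (10 mL/kg). Hole entries (curiosity) and plane movements (spontaneous motility) counted; 10 mice per group, compared with CMC controls.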

[14] = system: Mus musculus; test: Effect on spontaneous motility in CD1 albino mouse assessed as number of movement on plane board at 30 mg/kg, po after 30 mins by hole-board test; type: functional; summary of the method: as §6
[15] = system: Mus musculus; test: Anticonvulsant activity against pentylenetetrazole-induced shock in CD1 albino mouse assessed as shock latency at 30 mg/kg, po preincubated for 30 mins before pentylenetetrazole challenge measured for 30 mins (RVb=253.1 +/- 13 seconds); type: functional
[16] = system: Mus musculus; test: Effect on spontaneous motility in CD1 albino mouse assessed as number of movement on plane board at 3 mg/kg, po after 30 mins by hole-board test; type: functional; summary of the method: as §6
[17] = system: Mus musculus; test: Effect on spontaneous motility in CD1 albino mouse assessed as number of movement on plane board at 10 mg/kg, po after 30 mins by hole-board test; type: functional; summary of the method: as §6
[18] = system: Mus musculus; test: Effect on explorative capacity in CD1 albino mouse assessed as curiosity-related number of head plugging activity on hole at 3 mg/kg, po after 30 mins by hole-board test; type: functional; summary of the method: as §6
[19] = system: Mus musculus; test: Anticonvulsant activity against pentylenetetrazole-induced shock in CD1 albino mouse assessed as shock latency at 10 mg/kg, po preincubated for 30 mins before pentylenetetrazole challenge measured for 30 mins (RVb=253.1 +/- 13 seconds); type: functional
[20] = system: Mus musculus; test: Effect on learning and memory process in CD1 albino mouse assessed as improvement in retention latency at 10 mg/kg, po after 24 hrs by passive avoidance test; type: functional, organism-based; design: dose 10 mg/kg; summary of the method: as §4
[21] = system: Mus musculus; test: Effect on ethanol-induced sleeping time in CD1 albino mouse assessed as reduction in duration of loss of righting reflex at 30 mg/kg, po preincubated 30 mins before ethanol challenge; type: functional, organism-based; design: dose 30 mg/kg
[22] = system: Mus musculus; test: Anticonvulsant activity against pentylenetetrazole-induced shock in CD1 albino mouse assessed as shock latency at 3 mg/kg, po preincubated for 30 mins before pentylenetetrazole challenge measured for 30 mins (RVb=253.1 +/- 13 seconds); type: functional
[23] = system: Mus musculus; test: Effect on learning and memory process in CD1 albino mouse assessed as improvement in retention latency at 30 mg/kg, po after 24 hrs by passive avoidance test; type: functional, organism-based; design: dose 30 mg/kg; summary of the method: as §4
[24] = system: Mus musculus; test: Effect on explorative capacity in CD1 albino mouse assessed as curiosity-related number of head plugging activity on hole at 30 mg/kg, po after 30 mins by hole-board test; type: functional; summary of the method: as §6
[25] = system: Mus musculus; test: Anxiolytic activity in CD1 albino mouse at 10 mg/kg, po after 30 mins by light/dark box test in presence of flumazenil; type: functional, organism-based; design: dose 10 mg/kg; summary of the method: as §2
[26] = Displacement of [3H]flumazenil from GABAA/Benzodiazepine receptor in bovine brain; design: species or system Bos taurus; summary of the method: as §3
[27] = system: Mus musculus; test: Effect on motor coordination in CD1 albino mouse assessed as number of falls form rotarod at 3 mg/kg, po administered 60 mins before test measured for 30 seconds after 30 mins of drug infusion by rotarod test; type: functional; summary of the method: as §5
[28] = system: Mus musculus; test: Anticonvulsant activity against pentylenetetrazole-induced convulsions in CD1 albino mouse assessed as convulsion latency at 10 mg/kg, po preincubated for 30 mins before pentylenetetrazole challenge measured for 30 mins (RVb=599 +/- 37.6 seconds); type: functional
[29] = system: Mus musculus; test: Effect on ethanol-induced sleeping time in CD1 albino mouse assessed as increase in duration of loss of righting reflex at 3 mg/kg, po preincubated 30 mins before ethanol challenge; type: functional, organism-based; design: dose 3 mg/kg
[30] = system: Mus musculus; test: Anticonvulsant activity against pentylenetetrazole-induced convulsions in CD1 albino mouse assessed as convulsion latency at 30 mg/kg, po preincubated for 30 mins before pentylenetetrazole challenge measured for 30 mins (RVb=599 +/- 37.6 seconds); type: functional
[31] = system: Mus musculus; test: Anxiolytic activity in CD1 albino mouse at 1 mg/kg, ip after 20 mins by light/dark box test in presence of flumazenil; type: functional, organism-based; design: dose 1 mg/kg
Summary of the method: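 Male CD-1 mice given drug ip in saline, tested in a light/dark box. Number of transfers between compartments and time spent in the illuminated side recorded. Flumazenil given ip at 100 mg/kg as antagonist.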

[32] = system: Mus musculus; test: Anticonvulsant activity against pentylenetetrazole-induced convulsions in CD1 albino mouse assessed as absence of convulsions at 1 mg/kg, ip preincubated for 30 mins before pentylenetetrazole challenge measured for 30 mins; type: functional, organism-based; design: dose 1 mg/kg
Summary of the method: (§7)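 Male CD-1 mice (22-24 g), drug in isotonic saline given ip; PTZ 90 mg/kg sc injected 30 min after drug. Occurrence of clonic generalized convulsions noted over 30 min, with shock and convulsion latency recorded. Controls received 1% CMC.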

[33] = system: Mus musculus; test: Anticonvulsant activity against pentylenetetrazole-induced shock in CD1 albino mouse assessed as absence of shocks at 1 mg/kg, ip preincubated for 30 mins before pentylenetetrazole challenge measured for 30 mins; type: functional, organism-based; design: dose 1 mg/kg; summary of the method: as §7
[34] = system: Mus musculus; test: Effect on ethanol-induced sleeping time in CD1 albino mouse assessed as increase in duration of loss of righting reflex at 1 mg/kg, ip preincubated 30 mins before ethanol challenge; type: functional, organism-based; design: dose 1 mg/kg
Summary of the method: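 Male CD-1 mice given drug ip in saline. Ethanol 4 g/kg ip injected 30 min after drug. Duration of loss of righting reflex taken as sleep time, capped at 210 min. Mean of 15-20 mice per group.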

SMILES: CC(Oc1ccc2c(c1)n1ncc(I)c1n[n+]2[O-])c1ccccc1 (stereo in doubt; (+)-16)
- Activity [1]: Active
- Activity [2]: inactive
- Activity [3]: > 80%
- Activity [4]: Active
- Activity [5]: Active
- Activity [6]: Active
- Activity [7]: Active
- Activity [8]: Active

SMILES: [O-][n+]1nc2c(I)cnn2c2cc(OCc3ccccc3)ccc21
- Activity [9]: Active
- Activity [10]: 1.7
- Activity [11]: 380.2 s
- Activity [1]: Active
- Activity [12]: 2.2
- Activity [13]: 22.7
- Activity [14]: 54.5
- Activity [15]: 354 s
- Activity [16]: 54.3
- Activity [17]: 66.9
- Activity [2]: inactive
- Activity [18]: 29
- Activity [3]: > 80%
- Activity [19]: 266.1 s
- Activity [20]: Active
- Activity [21]: Active
- Activity [5]: inactive
- Activity [22]: 375 s
- Activity [23]: Active
- Activity [24]: 28.7
- Activity [25]: inactive
- Ki [26]: 1.1 nM
- Activity [27]: 1.5
- Activity [28]: 360.8 s
- Activity [29]: inactive
- Activity [8]: Active
- Activity [30]: 479.7 s

SMILES: CN1C(=O)CN=C(c2ccccc2)c2cc(Cl)ccc21
- Activity [31]: inactive
- Activity [32]: Active
- Activity [33]: Active
- Activity [34]: Active
